Reference: ChEMBL document CHEMBL4043300, “2 H-1,2,3-Triazole-Based Dipeptidyl Nitriles: Potent, Selective, and Trypanocidal Rhodesain Inhibitors by Structure-Based Design” (J Med Chem, 2018)
In brackets after ≈: the same amount, converted by molar mass.

Legend:
[1] = Octanol-water intrinsic distribution co-efficient, log D of the compound at 100 uM at pH 7.4 after 16 to 22 hrs by CAMDIS assay; type: physicochemical
In short: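 Octanol/aqueous buffer (pH 7.4) intrinsic distribution coefficient measured in the CAMDIS carrier-mediated distribution system.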

[2] = Solubility of the compound at pH 6.5 by LYSA; type: physicochemical; conditions: buffer
In short: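 Lyophilization solubility assay at pH 6.5.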

Rhodesain = Rhodesain (Trypanosoma brucei rhodesiense, UniProt Q95PM0); experiment: Inhibition of Trypanosoma brucei rhodesiense rhodesain using Cbz-Phe-Arg-AMC as substrate by fluorimetric method
In short: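 Fluorescence-based assay run at 25 °C in 50 mM sodium acetate pH 5.5 with 5 mM EDTA, 200 mM NaCl and 0.005% Brij35. IC50 values were converted to Ki with the Cheng-Prusoff equation. Values are the average of two measurements, each done in duplicate.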

Procathepsin L = Procathepsin L (Homo sapiens, UniProt P07711); experiment: Inhibition of human CatL using Cbz-Phe-Arg-AMC as substrate measured over 30 mins by fluorimetric method
In short: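 Human cathepsin L in a fluorimetric assay in 50 mM Tris pH 6.5, 5 mM EDTA, 200 mM NaCl, 0.005% Brij35 at 25 °C. Ki was calculated from IC50 by Cheng-Prusoff. Value is the average of two measurements, each in duplicate.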

[3] = Selectivity index, ratio of Ki for human CatL to Ki for Trypanosoma brucei rhodesiense rhodesain
In short: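 Ki(hCatL)/Ki(RD). Fluorimetric assays at 25 °C: RD in 50 mM sodium acetate pH 5.5; hCatL in 50 mM Tris pH 6.5; both buffers with 5 mM EDTA, 200 mM NaCl, 0.005% Brij35. Ki derived from IC50 by Cheng-Prusoff. Each value is the mean of two measurements, each done in duplicate.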

[4] = system: Trypanosoma brucei rhodesiense; experiment: Antitrypanosomal activity against bloodstream form of Trypanosoma brucei rhodesiense STIB 900 assessed as parasite growth inhibition after 72 hrs by Alamar blue assay; type: functional; conditions: STIB 900, 72 h
In short: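 Standard 72 h growth-inhibition assay with STIB 900 bloodstream trypomastigotes and Alamar Blue read-out. Value is the mean of at least 2 measurements.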

L6 = experiment: Cytotoxicity against rat L6 cells after 72 hrs by Alamar blue assay; type: cell-based; conditions: L6, 72 h
In short: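 Rat skeletal myoblast L6 cells in an Alamar Blue growth-inhibition assay. Value is the mean of at least 2 measurements.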

[5] = Intrinsic clearance in human liver microsomes at 2 uM after 30 mins in presence of NADPH by LC-MS/MS method; type: ADME, microsome; conditions: read-out: CLH
[6] = Intrinsic clearance in mouse liver microsomes at 2 uM after 30 mins in presence of NADPH by LC-MS/MS method; type: ADME, microsome; conditions: read-out: CLH
[7] = Permeability of the compound after 15 hrs by PAMPA; type: physicochemical; conditions: read-out: permeability
Cytochrome P450 3A4 = Cytochrome P450 3A4 (Homo sapiens, UniProt P08684); experiment: Inhibition of CYP3A4 in human liver microsomes using DBF as substrate by fluorescence assay; type: ADME
In short: (§1)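 Human liver microsomes with CYP-selective substrate metabolism reactions for 2C9, 2D6 and 3A4.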

Cytochrome P450 2D6 = Cytochrome P450 2D6 (Homo sapiens, UniProt P10635); experiment: Inhibition of CYP2D6 in human liver microsomes using AMMC as substrate by fluorescence assay; type: ADME; in short: as §1
Cytochrome P450 2C9 = Cytochrome P450 2C9 (Homo sapiens, UniProt P11712); experiment: Inhibition of CYP2C9 in human liver microsomes using MFC as substrate by fluorescence assay; type: ADME; in short: as §1
[8] = Half life in C57BL/6J mouse at 1.3 mg/kg, iv as bolus dose by LC-MS/MS analysis; type: ADME, organism-based; conditions: in vivo
In short: (§2)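 Mice received intravenous compound in N-methylpyrrolidinone / 40% aqueous hydroxypropyl-γ-cyclodextrin (30/70). Blood was drawn into K₂EDTA at 5 min, 15 min, 30 min, 1, 2, 4 and 8 h, and plasma was separated at 3000 × g for 5 min at 4 °C and stored at -20 °C. Plasma levels were measured by LC–MS/MS, and parameters derived by non-compartmental analysis.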

[9] = Clearance in C57BL/6J mouse at 1.3 mg/kg, iv as bolus dose by LC-MS/MS analysis; type: ADME, organism-based; conditions: in vivo; in short: as §2
[10] = Volume of distribution at steady state in C57BL/6J mouse at 1.3 mg/kg, iv as bolus dose by LC-MS/MS analysis; type: ADME, organism-based; conditions: in vivo, read-out: Vdss; in short: as §2
[11] = Selectivity index, ratio of IC50 for rat L6 cells to IC50 for bloodstream form of Trypanosoma brucei rhodesiense STIB 900; type: toxicity; conditions: read-out: Ratio IC50
In short: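 Ratio of L-6 rat skeletal myoblast IC50 to T. b. rhodesiense STIB 900 bloodstream trypomastigote IC50, both from Alamar Blue growth-inhibition assays. Each IC50 is the mean of at least 2 measurements.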

[12] = Half life in C57BL/6J mouse at 1.5 mg/kg, iv as bolus dose by LC-MS/MS analysis; type: ADME, organism-based; conditions: in vivo
In short: (§3)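 Mice given single i.v. dose in N-methylpyrrolidinone / 40% (v/v) aqueous hydroxypropyl-γ-cyclodextrin (30/70 v/v). Blood into K₂EDTA at 5 min, 15 min, 30 min, 1, 2, 4, 8 h, sublingually or by terminal cardiac puncture under isoflurane. Plasma spun at 3000 × g, 5 min, 4 °C, stored at -20 °C. Plasma levels by LC–MS/MS; parameters by non-compartmental analysis.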

[13] = Clearance in C57BL/6J mouse at 1.5 mg/kg, iv as bolus dose by LC-MS/MS analysis; type: ADME, organism-based; conditions: in vivo; in short: as §3
[14] = Volume of distribution at steady state in C57BL/6J mouse at 1.5 mg/kg, iv as bolus dose by LC-MS/MS analysis; type: ADME, organism-based; conditions: in vivo, read-out: Vdss; in short: as §3
[15] = Unbound fraction in human plasma; type: ADME, cell-free
[16] = system: Trypanosoma brucei rhodesiense; experiment: Antitrypanosomal activity against bloodstream form of Trypanosoma brucei rhodesiense STIB 900 infected in NMRI mouse assessed as reduction of parasitemia at 50 mg/kg, po administered for 3 consecutive days starting 1 day post infection measured at 24 hrs post last dose relative to control; type: functional; set-up: scale not given: the % may be the effect or the level left
In short: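 Female mice infected with STIB900 were dosed orally at 50 mg/kg/day on three consecutive days, starting 1 day post-infection. Compound was in 100% DMSO diluted 10-fold in distilled water, given at 0.1 mL/10 g. Tail-blood parasitaemia was measured 24 h after the last dose versus 4 untreated infected controls. Values are means of 2 mice.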

[17] = system: Trypanosoma brucei rhodesiense; experiment: Antitrypanosomal activity against bloodstream form of Trypanosoma brucei rhodesiense STIB 900 assessed as parasite growth inhibition after 2 hrs by Alamar blue assay; type: functional; conditions: STIB 900, 2 h
In short: (§4)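 Bloodstream STIB 900 trypomastigotes, 1x10⁴ per well, exposed to eleven 3-fold serial dilutions at 37 °C/5% CO₂ for the stated pulse time. Parasites were then pelleted and washed four times, and an aliquot was regrown 72 h drug-free in triplicate plates. Resazurin was added for 2–4 h, fluorescence read at ex 536/em 588 nm, and IC50 taken by linear regression of sigmoidal curves. Melarsoprol served as control.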

[18] = system: Trypanosoma brucei rhodesiense; experiment: Antitrypanosomal activity against bloodstream form of Trypanosoma brucei rhodesiense STIB 900 assessed as parasite growth inhibition after 6 hrs by Alamar blue assay; type: functional; conditions: STIB 900, 6 h; in short: as §4
[19] = system: Trypanosoma brucei rhodesiense; experiment: Antitrypanosomal activity against bloodstream form of Trypanosoma brucei rhodesiense STIB 900 assessed as parasite growth inhibition after 16 hrs by Alamar blue assay; type: functional; conditions: STIB 900, 16 h; in short: as §4
[20] = system: Trypanosoma brucei rhodesiense; experiment: Antitrypanosomal activity against bloodstream form of Trypanosoma brucei rhodesiense STIB 900 assessed as parasite growth inhibition after 24 hrs by Alamar blue assay; type: functional; conditions: STIB 900, 24 h; in short: as §4
[21] = system: Trypanosoma brucei rhodesiense; experiment: Antitrypanosomal activity against bloodstream form of Trypanosoma brucei rhodesiense STIB 900 assessed as parasite growth inhibition after 48 hrs by Alamar blue assay; type: functional; conditions: STIB 900, 48 h; in short: as §4
[22] = Half life in C57BL/6J mouse at 0.8 mg/kg, iv as bolus dose by LC-MS/MS analysis; type: ADME, organism-based; conditions: in vivo; in short: as §2
[23] = Clearance in C57BL/6J mouse at 0.8 mg/kg, iv as bolus dose by LC-MS/MS analysis; type: ADME, organism-based; conditions: in vivo; in short: as §2
[24] = Volume of distribution at steady state in C57BL/6J mouse at 0.8 mg/kg, iv as bolus dose by LC-MS/MS analysis; type: ADME, organism-based; conditions: in vivo, read-out: Vdss; in short: as §2
MDR1 (P-gp) = experiment: Efflux ratio of permeability across pig LLC-PK1 cells expressing human MDR1 at 1 uM after 3.5 hrs by LC-MS/MS analysis; type: ADME, cell-based, Sus scrofa
In short: (§5)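 LLC-PK1 monolayers stably transfected with human MDR1 or mouse Mdr1a, grown in Medium 199/10% FCS with colchicine on permeable inserts and used day 4 after seeding. 1 μM compound added apical or basolateral; transport run in both directions in triplicate, 37 °C, 5% CO₂. Donor and receiver sampled at 3.5 h, quantified by LC–MS/MS. Lucifer yellow checked monolayer tightness.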

Mdr1a (P-gp) = experiment: Efflux ratio of permeability across pig LLC-PK1 cells expressing mouse Mdr1a at 1 uM after 3.5 hrs by LC-MS/MS analysis; type: ADME, cell-based, Sus scrofa; in short: as §5

Sequence of Rhodesain (Q95PM0 whole entry): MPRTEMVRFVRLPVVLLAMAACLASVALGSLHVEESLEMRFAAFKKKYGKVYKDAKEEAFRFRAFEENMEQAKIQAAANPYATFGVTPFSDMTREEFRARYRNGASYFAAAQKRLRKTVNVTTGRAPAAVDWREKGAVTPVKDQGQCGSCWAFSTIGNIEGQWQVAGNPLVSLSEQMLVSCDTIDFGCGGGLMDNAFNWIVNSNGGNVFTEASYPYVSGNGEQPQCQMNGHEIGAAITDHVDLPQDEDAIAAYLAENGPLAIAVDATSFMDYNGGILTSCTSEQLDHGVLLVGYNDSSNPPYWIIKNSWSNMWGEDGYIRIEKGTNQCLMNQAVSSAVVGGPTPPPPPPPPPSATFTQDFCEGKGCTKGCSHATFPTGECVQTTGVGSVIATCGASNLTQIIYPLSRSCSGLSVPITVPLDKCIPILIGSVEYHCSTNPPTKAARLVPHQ
Sequence of Cytochrome P450 2C9 (P11712 whole entry): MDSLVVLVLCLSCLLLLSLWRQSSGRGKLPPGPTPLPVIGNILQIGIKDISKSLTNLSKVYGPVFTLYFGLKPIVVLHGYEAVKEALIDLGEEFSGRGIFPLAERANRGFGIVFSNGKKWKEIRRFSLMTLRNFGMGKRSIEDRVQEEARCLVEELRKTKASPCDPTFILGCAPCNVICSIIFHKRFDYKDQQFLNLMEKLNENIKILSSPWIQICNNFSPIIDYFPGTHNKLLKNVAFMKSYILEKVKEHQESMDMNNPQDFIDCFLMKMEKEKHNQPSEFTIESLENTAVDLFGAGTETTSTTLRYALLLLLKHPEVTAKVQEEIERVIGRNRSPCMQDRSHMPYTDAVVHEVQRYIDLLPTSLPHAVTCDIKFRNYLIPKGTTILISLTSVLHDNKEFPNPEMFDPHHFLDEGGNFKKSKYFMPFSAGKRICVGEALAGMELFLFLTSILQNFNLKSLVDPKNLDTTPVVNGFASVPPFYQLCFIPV
Sequence of Procathepsin L (P07711 whole entry): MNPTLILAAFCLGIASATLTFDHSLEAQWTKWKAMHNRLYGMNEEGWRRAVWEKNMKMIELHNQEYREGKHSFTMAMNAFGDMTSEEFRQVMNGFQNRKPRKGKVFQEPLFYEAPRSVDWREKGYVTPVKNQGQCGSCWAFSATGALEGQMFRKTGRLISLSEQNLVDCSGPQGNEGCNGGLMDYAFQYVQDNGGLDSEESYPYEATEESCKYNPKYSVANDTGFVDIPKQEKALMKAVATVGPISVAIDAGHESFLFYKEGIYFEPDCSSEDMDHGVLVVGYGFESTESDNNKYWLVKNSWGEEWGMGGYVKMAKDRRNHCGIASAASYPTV
Sequence of Cytochrome P450 3A4 (P08684 whole entry): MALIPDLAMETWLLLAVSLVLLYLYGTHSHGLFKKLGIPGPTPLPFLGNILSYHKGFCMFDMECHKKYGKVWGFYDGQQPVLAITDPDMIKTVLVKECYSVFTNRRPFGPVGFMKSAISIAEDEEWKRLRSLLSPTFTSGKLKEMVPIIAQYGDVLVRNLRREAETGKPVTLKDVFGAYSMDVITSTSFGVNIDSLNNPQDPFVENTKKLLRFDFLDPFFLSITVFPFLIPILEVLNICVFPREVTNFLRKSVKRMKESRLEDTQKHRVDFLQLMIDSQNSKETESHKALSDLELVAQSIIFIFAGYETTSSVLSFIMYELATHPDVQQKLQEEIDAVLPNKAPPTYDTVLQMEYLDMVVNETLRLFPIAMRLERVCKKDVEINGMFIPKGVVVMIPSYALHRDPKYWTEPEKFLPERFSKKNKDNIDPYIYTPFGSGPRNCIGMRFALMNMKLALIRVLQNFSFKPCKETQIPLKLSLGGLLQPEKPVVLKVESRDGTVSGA
Sequence of Cytochrome P450 2D6 (P10635 whole entry): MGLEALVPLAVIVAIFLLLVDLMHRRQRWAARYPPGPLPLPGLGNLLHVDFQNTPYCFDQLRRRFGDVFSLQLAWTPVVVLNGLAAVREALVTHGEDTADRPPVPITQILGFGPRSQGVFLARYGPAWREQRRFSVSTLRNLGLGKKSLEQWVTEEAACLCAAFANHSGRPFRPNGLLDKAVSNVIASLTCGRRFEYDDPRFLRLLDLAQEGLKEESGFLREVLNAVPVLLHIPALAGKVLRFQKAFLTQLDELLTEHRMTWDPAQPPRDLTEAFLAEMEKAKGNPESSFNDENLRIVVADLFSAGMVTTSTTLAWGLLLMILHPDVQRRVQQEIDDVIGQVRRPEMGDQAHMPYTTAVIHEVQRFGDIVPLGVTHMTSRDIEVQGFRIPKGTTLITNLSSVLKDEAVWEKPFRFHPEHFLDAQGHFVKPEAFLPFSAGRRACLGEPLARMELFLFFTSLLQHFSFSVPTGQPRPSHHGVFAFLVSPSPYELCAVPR

SMILES	logD at 100 µM [1]	solubility [2] [µg/mL]	Ki (Rhodesain) [nM]	Ki (Procathepsin L) [nM]	Ratio Ki [3]	IC50 [4] [nM]	IC50 (L6) [nM]	microsomal CLint at 2 µM [5] [µL/min/mg]	microsomal CLint at 2 µM [6] [µL/min/mg]	Papp at 15 h [7] [×10⁻⁶ cm/s]	IC50 (Cytochrome P450 3A4) [nM]	IC50 (Cytochrome P450 2D6) [nM]	IC50 (Cytochrome P450 2C9) [nM]	selectivity ratio [11]	half-life [12] [h]	clearance [13] [mL/min/kg]	Vd [14] [L/kg]	fraction unbound [15]	Activity [16] [%]	also measured
CC(C)(C)n1ncc(C(=O)N[C@@H](Cc2ccc(OC(F)(F)F)c(Cl)c2)C(=O)NC2(C#N)CC2)n1	4.87	0.9 (≈ 1.8 µM)	31	8	0.3	4	7630	< 10	17	2.86	> 50000	500	5000	1900	–	–	–	–	–	half-life [8]: 1.3 h; clearance [9]: 17 mL/min/kg; Vd [10]: 1.7 L/kg
Cn1ncc(C(=O)N[C@@H](Cc2ccc(OC(F)(F)F)c(Cl)c2)C(=O)NC2(C#N)CC2)n1	3.09	53 (≈ 116 µM)	23	15	0.7	40	> 10000	< 10	< 10	0.12	> 50000	6000	> 50000	–	1.52	22.8	2.7	0.226	53.6	–
N#CC1(NC(=O)[C@H](Cc2ccc(OC(F)(F)F)c(Cl)c2)NC(=O)c2cnn(-c3ccccc3)n2)CC1	–	< 0.3	2.9	81.7	28	5	17900	–	–	–	–	–	–	3580	–	–	–	–	–	IC50 [17]: > 1000 nM; IC50 [18]: > 1000 nM; IC50 [19]: > 1000 nM; IC50 [20]: 556 nM; IC50 [21]: 462 nM
N#CC1(NC(=O)[C@H](Cc2ccc(OC(F)(F)F)c(Cl)c2)NC(=O)c2cnn(-c3cccnc3)n2)CC1	3.7	4.2 (≈ 8.08 µM)	36	353	10	1	> 10000	< 10	11	0.447	8000	2000	7000	–	0.94	22.6	0.8	0.0395	–	–
N#CC1(NC(=O)[C@H](Cc2ccc(Cl)c(Cl)c2)NC(=O)c2cnn(-c3ccc(F)cc3)n2)CC1	–	< 0.3	2	131	66	7	9670	< 10	< 10	1.07	> 50000	5000	4000	1390	–	–	–	–	47.2	half-life [8]: > 6.4 h; clearance [9]: < 4.6 mL/min/kg; Vd [10]: < 2.5 L/kg
N#CC1(NC(=O)[C@H](Cc2ccc(OC(F)(F)F)c(Cl)c2)NC(=O)c2cnn(-c3ccc(F)nc3)n2)CC1	–	0.5 (≈ 0.93 µM)	14	143	10	6	6990	< 10	< 10	0.291	47000	1000	11000	1170	–	–	–	0.0148	40.8	half-life [22]: 1.42 h; clearance [23]: 10.2 mL/min/kg; Vd [24]: 1.2 L/kg
CC(C)n1ncc(C(=O)N[C@@H](Cc2ccc(OC(F)(F)F)c(Cl)c2)C(=O)NC2(C#N)CC2)n1	4.61	4 (≈ 8.25 µM)	18	4	0.2	4	> 10000	11	26	0.138	–	–	–	–	1.53	32.9	3	0.0826	–	–
N#CC1(NC(=O)[C@H](Cc2ccc(OC(F)(F)F)c(Cl)c2)NC(=O)c2cnn(-c3ccc(F)cc3)n2)CC1	–	< 0.3	7.4	266	36	9	18800	< 10	< 10	–	> 50000	3000	9000	2090	–	–	–	–	–	IC50 [17]: > 1000 nM; IC50 [18]: > 1000 nM; IC50 [19]: > 1000 nM; IC50 [20]: 450 nM; IC50 [21]: 64 nM; efflux ratio at 3.5 h, 1 µM (MDR1 (P-gp)): 6; efflux ratio at 3.5 h, 1 µM (Mdr1a (P-gp)): 20
